The results in this text go back to ChEMBL document CHEMBL4706672 (J Med Chem, 2021).

Structures are written as SMILES. Calls of active or inactive are those of the source. No cut-off for these calls is given here.

Assay [1] concerns the target Protein cereblon/Ubiquitin-conjugating enzyme E2 T (Homo sapiens) (UniProt Q96SW2+Q9NPD8). The experiment in a line: Protac activity at CRBN/UBE2T in human BxPC-3 cells assessed as UBE2T degradation incubated for 16 hrs by proteomic analysis. The format is cell-based. In short, it runs like this: (§1)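 BxPC-3 cells exposed 16 h in triplicate (control, PROTAC) or duplicate (other arms); lysed in RIPA at 4 °C, 75 μg protein per sample. Reduced with DTT (1 h, 55 °C), alkylated with 2-chloroacetamide, acetone-precipitated, trypsin-digested overnight at 37 °C, TMT 10plex labelled, relative quantitation by LC-tandem MS.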

Assay [2] concerns the target T1, Protein cereblon/Signal transducer and activator of transcription 3 (Homo sapiens, UniProt P40763+Q96SW2). Put plainly: Protac activity at CRBN/STAT3 in human BxPC-3 cells assessed as STAT3 degradation incubated for 16 hrs by proteomic analysis. Format: cell-based. In short, it runs like this: as §1
Assay [3] concerns the target Protein cereblon/E3 SUMO-protein ligase NSE2 (Homo sapiens) (UniProt Q96SW2+Q96MF7). Put plainly: Protac activity at CRBN/NSMCE2 in human BxPC-3 cells assessed as NSMCE2 degradation incubated for 16 hrs by proteomic analysis. The format is cell-based. In short, it runs like this:
(§2)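 TMT 10plex proteomics. […] Samples (75 μg) were reduced with DTT, alkylated with 2-chloroacetamide, acetone-precipitated, trypsin-digested overnight at 37 °C and TMT-labeled for LC-MS/MS relative quantitation.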

Assay [4] in a line: Upregulation of ceramide glucosyltransferase protein levels in human BxPC-3 cells incubated for 16 hrs by proteomic analysis. Format: functional. In short, it runs like this: (§3)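 BxPC-3 cells exposed to compound (2 μM) or DMSO control for 16 h, then lysed in RIPA buffer at 4 °C. Protein quantified by BCA; 75 μg per sample. TMT 10plex labeling: DTT reduction (1 h, 55 °C), 2-chloroacetamide alkylation (30 min, RT), acetone precipitation, overnight trypsin digestion at 37 °C, then LC-tandem MS relative quantitation. Control and treated samples run in triplicate.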

The target of assay [5] is Protein cereblon/Epithelial discoidin domain-containing receptor 1 (Homo sapiens) (UniProt Q08345+Q96SW2). The experiment in a line: Protac activity at CRBN/DDR1 in human BxPC-3 cells assessed as DDR1 degradation incubated for 16 hrs by proteomic analysis. Format: cell-based. In short, it runs like this: as §2
Assay [6] addresses Protein cereblon/E3 ubiquitin-protein ligase SHPRH (Homo sapiens) (UniProt Q96SW2+Q149N8). The experiment in a line: Protac activity at CRBN/SHPRH in human BxPC-3 cells assessed as SHPRH degradation incubated for 16 hrs by proteomic analysis. Format: cell-based. In a few lines:
as §2

A short description of assay [7]: Upregulation of RND3 protein levels in human BxPC-3 cells incubated for 16 hrs by proteomic analysis. Format: functional. In short, it runs like this:
as §1

Assay [8] addresses T2, Protein cereblon/E3 ubiquitin-protein ligase ZFP91 (Homo sapiens, UniProt Q96SW2+Q96JP5). Put plainly: Protac activity at CRBN/ZFP91 in human BxPC-3 cells assessed as degradation of ZFP91 at 0.5 uM incubated for 16 hrs in presence of napabucasin by western blot analysis. Format: cell-based. In short, it runs like this: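 Whole-cell lysates immunoblotted for ZFP91, GAPDH reference, densitometric quantification.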

The target in assay [9] is Protein cereblon/SET domain-containing protein 4 (Homo sapiens) (UniProt Q96SW2+Q9NVD3). Put plainly: Protac activity at CRBN/SETD4 in human BxPC-3 cells assessed as SETD4 degradation incubated for 16 hrs by proteomic analysis. The format is cell-based. In a few lines: as §2
In assay [10] the target is Protein cereblon/Methylated-DNA--protein-cysteine methyltransferase (Homo sapiens) (UniProt P16455+Q96SW2). The experiment in a line: Protac activity at CRBN/MGMT in human BxPC-3 cells assessed as MGMT degradation incubated for 16 hrs by proteomic analysis. Format: cell-based. In a few lines:
as §2

Assay [11] deals with Protein cereblon/Transmembrane protease serine 4 (Homo sapiens) (UniProt Q9NRS4+Q96SW2). Put plainly: Protac activity at CRBN/TMPRSS4 in human BxPC-3 cells assessed as TMPRSS4 degradation incubated for 16 hrs by proteomic analysis. Format: cell-based. In short, it runs like this: as §1
Assay [12] relates to BXPC-3. Put plainly: Antiproliferative activity against human BxPC-3 cells assessed as reduction in cell viability incubated for 3 days by MTT assay. Format: functional, cell-based. The conditions noted are these: BXPC-3, 72 h.
In assay [13] the target is Protein cereblon/Serine/threonine-protein kinase PLK1 (Homo sapiens) (UniProt P53350+Q96SW2). Put plainly: Protac activity at CRBN/PLK1 in human BxPC-3 cells assessed as PKL1 degradation incubated for 16 hrs by proteomic analysis. The format is cell-based. In short, it runs like this: as §2
Assay [14] is described as follows: Upregulation of Arx protein levels in human BxPC-3 cells incubated for 16 hrs by proteomic analysis. The format is functional. In short, it runs like this: as §1
Assay [15] deals with T2, Protein cereblon/E3 ubiquitin-protein ligase ZFP91. The experiment in a line: Protac activity at CRBN/ZFP91 in human BxPC-3 cells assessed as induction of ZF91 degradation incubated for 24 hrs by western blot analysis. Format: cell-based. In a few lines:
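BxPC-3 cells treated for 4, 16 or 24 h across a concentration series. ZFP91 immunoblotted against GAPDH; bands quantified by densitometry, DC50 calculated from dose-response curves of the densitometry.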

Assay [16] is described as follows: Upregulation of RhoB protein levels in human BxPC-3 cells incubated for 16 hrs by proteomic analysis. The format is functional. In a few lines:
as §1

In assay [17] the target is Protein cereblon/Eukaryotic peptide chain release factor GTP-binding subunit ERF3A (Homo sapiens) (UniProt Q96SW2+P15170). The experiment in a line: Protac activity at CRBN/GSPT in human BxPC-3 cells assessed as degradation of GSPT at 1 to 3 uM incubated for 16 hrs by western blot analysis. The conditions noted are these: dose 1-3 µM. Format: cell-based. In short, it runs like this:
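BxPC-3 cells were treated with compound for 16 h, then lysed and immunoblotted for GSPT (1:1000) alongside GAPDH. Detection used fluorescent secondary antibodies on an Odyssey imager, and bands were quantified by densitometry.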

Assay [18] concerns BXPC-3. Put plainly: Antiproliferative activity against human BxPC-3 cells harboring ZFP91siRNA assessed as reduction in cell viability incubated for 48 hrs by MTT assay. The format is functional, cell-based. The settings on record: BXPC-3, 48 h. In a few lines:
(§4)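 BxPC-3 cells were transfected with ZFP91 siRNA or scrambled control siRNA using Lipofectamine RNAiMAX in Opti-MEM, 5 pmol siRNA per complex. Compound was added together with the siRNA complex.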
For orientation: Formazan colour is commonly taken as a measure of viable cells.

The target in assay [19] is Protein cereblon/Protein LTV1 homolog (Homo sapiens) (UniProt Q96SW2+Q96GA3). The experiment in a line: Protac activity at CRBN/LTV1 in human BxPC-3 cells assessed as LTV1 degradation incubated for 16 hrs by proteomic analysis. The format is cell-based. In short, it runs like this:
as §2

Assay [20] deals with BXPC-3. Put plainly: Antiproliferative activity against ZFP91 knockdown human BxPC-3 cells assessed as reduction in cell viability incubated for 48 hrs by MTT assay. The format is functional, cell-based. The conditions noted are these: BXPC-3, 48 h. In short, it runs like this: as §4
The target of assay [21] is T1, Protein cereblon/Signal transducer and activator of transcription 3. Put plainly: Protac activity at CRBN/STAT3 in human BxPC-3 cells assessed as decrease in STAT3 expression level at 2 to 6 uM incubated for 12 hrs in presence of proteasome inhibitor MG132 by western blot analysis. The format is cell-based. The conditions noted are these: dose 2-6 µM. In short, it runs like this: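 Immunoblot of BxPC-3 cells given a 2 h pretreatment with MG132 at 10 μM, then test agent for 12 h. Cell lysis, BCA assay, SDS-PAGE/PVDF, probed for STAT3, pSTAT3 and NQO1 with GAPDH as reference.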

Assay [22] has as its target Protein cereblon/Melanoma-associated antigen D1 (Homo sapiens) (UniProt Q96SW2+Q9Y5V3). The experiment in a line: Protac activity at CRBN/MAGED1 in human BxPC-3 cells assessed as MAGED1 degradation incubated for 16 hrs by proteomic analysis. The format is cell-based. In a few lines:
as §2

The nature of assay [23]: Upregulation of ZNF430 protein levels human BxPC-3 cells incubated for 16 hrs by proteomic analysis. Format: functional. In short, it runs like this:
as §3

T1 sequence (P40763 2-770 limits assumed): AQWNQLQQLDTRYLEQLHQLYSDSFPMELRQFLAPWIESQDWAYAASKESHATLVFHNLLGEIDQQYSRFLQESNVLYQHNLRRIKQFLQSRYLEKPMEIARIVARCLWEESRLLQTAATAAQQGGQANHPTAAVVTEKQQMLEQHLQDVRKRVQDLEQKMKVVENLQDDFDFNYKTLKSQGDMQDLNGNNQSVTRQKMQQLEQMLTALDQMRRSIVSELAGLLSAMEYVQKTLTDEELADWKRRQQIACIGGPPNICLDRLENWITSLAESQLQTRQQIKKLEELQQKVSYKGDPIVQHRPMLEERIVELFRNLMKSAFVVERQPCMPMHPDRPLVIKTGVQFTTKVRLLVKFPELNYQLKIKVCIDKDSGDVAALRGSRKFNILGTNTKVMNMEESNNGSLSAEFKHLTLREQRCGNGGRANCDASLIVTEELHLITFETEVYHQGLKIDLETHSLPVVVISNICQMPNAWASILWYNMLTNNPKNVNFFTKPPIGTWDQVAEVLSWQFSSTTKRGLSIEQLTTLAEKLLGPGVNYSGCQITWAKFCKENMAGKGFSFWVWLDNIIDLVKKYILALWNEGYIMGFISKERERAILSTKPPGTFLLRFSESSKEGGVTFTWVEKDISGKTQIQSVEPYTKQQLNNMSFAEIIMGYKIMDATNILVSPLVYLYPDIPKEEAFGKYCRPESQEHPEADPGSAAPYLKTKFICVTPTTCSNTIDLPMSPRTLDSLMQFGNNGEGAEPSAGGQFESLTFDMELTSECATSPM
T1 sequence (Q96SW2 whole entry partner): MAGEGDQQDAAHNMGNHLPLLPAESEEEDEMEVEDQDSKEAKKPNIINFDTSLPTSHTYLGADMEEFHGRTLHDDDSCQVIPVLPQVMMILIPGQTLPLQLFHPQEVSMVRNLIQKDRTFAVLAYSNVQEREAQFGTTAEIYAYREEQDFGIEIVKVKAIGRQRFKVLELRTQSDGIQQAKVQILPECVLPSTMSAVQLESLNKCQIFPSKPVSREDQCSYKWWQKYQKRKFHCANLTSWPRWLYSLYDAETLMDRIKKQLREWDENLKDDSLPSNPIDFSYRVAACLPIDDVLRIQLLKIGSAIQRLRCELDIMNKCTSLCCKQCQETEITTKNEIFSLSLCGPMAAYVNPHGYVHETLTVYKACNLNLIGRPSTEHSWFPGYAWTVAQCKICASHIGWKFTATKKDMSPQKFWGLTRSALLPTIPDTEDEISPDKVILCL
Protein cereblon/Eukaryotic peptide chain release factor GTP-binding subunit ERF3A (Homo sapiens), sequence (P15170 whole entry, looked up): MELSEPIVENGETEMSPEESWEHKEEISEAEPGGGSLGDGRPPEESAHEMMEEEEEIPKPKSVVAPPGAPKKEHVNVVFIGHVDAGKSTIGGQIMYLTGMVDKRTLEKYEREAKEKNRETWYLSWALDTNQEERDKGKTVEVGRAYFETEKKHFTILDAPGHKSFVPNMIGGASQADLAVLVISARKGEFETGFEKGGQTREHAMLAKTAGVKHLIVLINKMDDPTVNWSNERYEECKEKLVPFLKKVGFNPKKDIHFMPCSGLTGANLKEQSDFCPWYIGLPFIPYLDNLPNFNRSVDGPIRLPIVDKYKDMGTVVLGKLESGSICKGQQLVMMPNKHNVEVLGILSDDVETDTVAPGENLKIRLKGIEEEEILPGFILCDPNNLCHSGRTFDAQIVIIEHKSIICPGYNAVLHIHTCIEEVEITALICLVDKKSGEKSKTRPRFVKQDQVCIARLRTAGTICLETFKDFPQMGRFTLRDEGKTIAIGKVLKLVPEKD
Protein cereblon/Eukaryotic peptide chain release factor GTP-binding subunit ERF3A (Homo sapiens), sequence (Q96SW2 whole entry, looked up): as the sequence (Q96SW2 whole entry partner) above
Protein cereblon/E3 SUMO-protein ligase NSE2 (Homo sapiens), sequence (Q96MF7 whole entry, looked up): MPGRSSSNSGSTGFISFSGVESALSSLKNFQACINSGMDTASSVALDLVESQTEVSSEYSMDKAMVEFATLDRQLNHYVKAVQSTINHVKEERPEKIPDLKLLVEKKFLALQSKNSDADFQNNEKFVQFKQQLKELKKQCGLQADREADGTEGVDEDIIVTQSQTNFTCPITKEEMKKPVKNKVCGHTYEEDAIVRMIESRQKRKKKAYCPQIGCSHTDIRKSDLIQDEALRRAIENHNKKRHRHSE
Protein cereblon/E3 SUMO-protein ligase NSE2 (Homo sapiens), sequence (Q96SW2 whole entry, looked up): as the sequence (Q96SW2 whole entry partner) above
Protein cereblon/Epithelial discoidin domain-containing receptor 1 (Homo sapiens), sequence (Q08345 whole entry, looked up, the tested form may be a part): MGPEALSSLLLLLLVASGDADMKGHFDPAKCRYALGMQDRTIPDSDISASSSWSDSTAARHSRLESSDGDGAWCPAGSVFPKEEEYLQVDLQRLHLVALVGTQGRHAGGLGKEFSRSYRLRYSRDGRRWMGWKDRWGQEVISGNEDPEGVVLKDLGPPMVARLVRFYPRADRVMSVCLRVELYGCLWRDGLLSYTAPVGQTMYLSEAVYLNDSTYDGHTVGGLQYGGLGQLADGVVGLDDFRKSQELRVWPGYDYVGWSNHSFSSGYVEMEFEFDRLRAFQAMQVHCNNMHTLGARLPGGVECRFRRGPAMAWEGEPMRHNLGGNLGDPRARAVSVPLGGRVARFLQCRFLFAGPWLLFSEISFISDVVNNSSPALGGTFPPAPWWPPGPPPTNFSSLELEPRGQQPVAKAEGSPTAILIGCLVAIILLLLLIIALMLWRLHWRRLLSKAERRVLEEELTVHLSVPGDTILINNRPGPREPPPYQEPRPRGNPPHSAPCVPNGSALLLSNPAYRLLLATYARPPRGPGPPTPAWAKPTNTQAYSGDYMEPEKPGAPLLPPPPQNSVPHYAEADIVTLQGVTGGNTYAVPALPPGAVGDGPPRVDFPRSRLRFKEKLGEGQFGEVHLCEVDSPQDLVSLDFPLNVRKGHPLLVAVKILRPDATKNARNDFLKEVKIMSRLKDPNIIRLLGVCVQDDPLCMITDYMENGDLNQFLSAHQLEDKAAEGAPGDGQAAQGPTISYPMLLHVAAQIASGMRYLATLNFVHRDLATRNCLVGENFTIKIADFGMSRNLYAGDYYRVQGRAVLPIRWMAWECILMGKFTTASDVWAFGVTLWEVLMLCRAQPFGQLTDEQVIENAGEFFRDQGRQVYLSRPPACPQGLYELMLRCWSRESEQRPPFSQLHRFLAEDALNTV
Protein cereblon/Epithelial discoidin domain-containing receptor 1 (Homo sapiens), sequence (Q96SW2 whole entry, looked up, the tested form may be a part): as the sequence (Q96SW2 whole entry partner) above
Protein cereblon/Methylated-DNA--protein-cysteine methyltransferase (Homo sapiens), sequence (P16455 whole entry, looked up): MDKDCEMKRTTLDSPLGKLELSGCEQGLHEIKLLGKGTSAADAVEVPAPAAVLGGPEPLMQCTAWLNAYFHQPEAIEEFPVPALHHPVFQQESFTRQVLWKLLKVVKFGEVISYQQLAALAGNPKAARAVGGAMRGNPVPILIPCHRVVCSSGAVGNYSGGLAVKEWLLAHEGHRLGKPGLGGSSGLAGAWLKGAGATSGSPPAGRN
Protein cereblon/Methylated-DNA--protein-cysteine methyltransferase (Homo sapiens), sequence (Q96SW2 whole entry, looked up): as the sequence (Q96SW2 whole entry partner) above

What is called IC50 is the concentration at which inhibition is half-maximal. A word on the DC50: it is the concentration giving 50% degradation. Take `O=C1CCC(N2C(=O)c3cccc(NCCCCCC4CCN(CCNC(=O)c5cc6c(o5)C(=O)c5ccccc5C6=O)CC4)c3C2=O)C(=O)N1` (stereo not drawn): the log2FC in assay [1] was -0.66; in [2], -0.69; in [3], -0.63; in [4], 0.62; in assay [5], -0.73; in assay [6], -0.74. In addition, the log2FC in assay [7] is 0.98; in assay [9] it was -0.86; in assay [10], -0.63; in [11], -1.27; in assay [13], -1.25; in assay [14], 1.54. Also, the log2FC in assay [16] was 0.73; in assay [19] it was -0.69; in assay [22], -0.9; in assay [23], 0.77. The outcome in assay [8] and in assay [21] was Active. Further, the IC50 in the assay with BXPC-3 [12] amounted to 800 nM; with BXPC-3 [18], 1200 nM; with BXPC-3 [20], 2100 nM. Moreover, the DC50 in assay [15] came out at 60 nM. In addition, the outcome in assay [17] was inactive.
